Assay results: ChEMBL document CHEMBL5390255, “Expanding the squaramide library as mycobacterial ATP synthase inhibitors: Innovative synthetic pathway and biological evaluation” (Bioorg Med Chem, 2023)
≈ marks a conversion by molar mass, not a printed value. Calls of active or inactive are those of the source. No cut-off for these calls is given here.

What was measured:
[1] = Octanol/water partition coefficient log P of the compound; format: physicochemical
How it was run: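 Calculated by Chemaxon as log n-octanol/water partition coefficient, not measured.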

[2] = system: Mycobacterium tuberculosis; assay: Antibacterial activity against Mycobacterium tuberculosis H37Ra assessed as bacterial growth inhibition incubated for 7 days by broth microdilution method; format: functional; settings: time 7 day
How it was run: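 H37Ra-Lux luminescent broth microdilution. Cultures in 7H9/OADC/tyloxapol/glycerol at 1x10⁴ RLU/well. 2-fold nine-point dilution from final 100 µM, DMSO ≤0.5%, in triplicate, with bedaquiline reference. Incubated 7 days at 37 °C; luminescence read after n-decanal injection. MIC90 from variable-slope four-parameter nonlinear regression.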

[3] = Cytotoxicity against mouse RAW264.7 cells assessed as reduction of cell viability incubated for 72 hrs by Cell Titer-Glo assay; format: toxicity, cell-based
[4] = system: Mycobacterium tuberculosis; assay: Bactericidal activity against Mycobacterium tuberculosis H37Ra assessed as bacterial growth inhibition incubated for 3 to 4 weeks by broth microdilution method; format: functional; settings: time 3-4 weeks
How it was run: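 MBC: same H37Ra-Lux microdilution setup as the MIC assay. At 14 days, 2 µL per condition spotted on 7H11 agar in triplicate, and wells at and one step above MIC fully plated. Colonies counted after 3–4 weeks at 37 °C. MBC is the lowest concentration giving >99% kill.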

[5] = system: Mycobacterium tuberculosis; assay: Anti-mycobacterial activity against Mycobacterium tuberculosis H37Ra infected in mouse RAW264.7 cells at 0.5 to 2 times MIC measured after 24 hrs by time-kill kinetic assay; format: functional, organism-based
How it was run: (§1)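 RAW 264.7 macrophages infected with H37Ra-Lux at MOI 10 for 4 h in DMEM with 5% iFBS. Extracellular bacteria were removed with 200 µg/ml amikacin for 1 h, and cells reseeded at 5x10⁴/well. […] Cells were PBS-washed, lysed in 0.1% Triton X-100, and luminescence read with n-decanal at 24, 48 and 72 h.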

[6] = system: Mycobacterium tuberculosis; assay: Anti-mycobacterial activity against Mycobacterium tuberculosis H37Ra infected in mouse RAW264.7 cells at 0.5 to 2 times MIC measured after 72 hrs by time-kill kinetic assay; format: functional, organism-based; how it was run: as §1
[7] = system: Mycobacterium tuberculosis; assay: Synergistic antibacterial activity against Mycobacterium tuberculosis H37Ra assessed as fractional inhibitory concentration index at 2 times MIC measured after 7 days in presence of clofazimine by checkerboard microdilution assay; format: functional; settings: time 7 day
How it was run: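 Checkerboard with H37Ra-Lux, in triplicate. Squaramide 2-fold dilutions from 2x MIC across columns; clofazimine 2-fold dilutions from 2x MIC down rows. Luminescence read at 7 days. FICI calculated as A/MIC A + B/MIC B.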

[8] = system: Mycobacterium tuberculosis; assay: Antibacterial activity against Mycobacterium tuberculosis H37Rv assessed as bacterial growth inhibition by resazurin staining based broth micro-dilution assay; format: functional
ATP synthase = assay: Inhibition of Mycobacterium tuberculosis H37Rv ATP synthase by luminometer analysis; format: protein-complex assay
[9] = Selectivity index, ratio of MIC for antibacterial activity against Mycobacterium tuberculosis H37Rv to the IC50 for inhibition of Mycobacterium tuberculosis H37Rv ATP synthase; format: toxicity
[10] = system: Mycobacterium tuberculosis; assay: Antibacterial activity against wild type Mycobacterium tuberculosis H37Ra incubated for 7 days by resazurin staining based microtiter assay; format: functional; settings: 168 h, time 7 day
How it was run: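 Resazurin microtiter assay on H37Ra atpB K179N mutants and wild type, using exponential cultures diluted to OD 0.02. 3-fold serial dilution from 10 µM (0.002–10 µM), in triplicate. After 7 days, 0.02% resazurin added for 24 h, then fluorescence read (ex 530/em 590 nm). MIC taken from four-parameter variable-slope nonlinear regression.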

[11] = system: Mycobacterium tuberculosis; assay: Anti-mycobacterial activity against Mycobacterium tuberculosis H37Ra infected in mouse RAW264.7 cells at 0.5 times MIC measured after 24 hrs by time-kill kinetic assay; format: functional, organism-based; how it was run: as §1
[12] = system: Mycobacterium tuberculosis; assay: Anti-mycobacterial activity against Mycobacterium tuberculosis H37Ra.mScarlet+ infected in mouse RAW264.7 cells assessed as reduction in bacterial load at 4 uM incubated for 72 hrs by 488-I Phalloidin/DAPI staining based microscopic analysis relative to control; format: functional; parameters: scale not given: the % may be the effect or the level left
How it was run: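 RAW 264.7 cells infected with H37Ra.mScarlet⁺, seeded on coverslips at 5x10⁵ cells/ml, and treated with compound at 0.5% final DMSO; infected cells with 0.5% DMSO as control. At 72 h cells were PBS-washed and fixed in 4% paraformaldehyde. Actin stained with phalloidin 488 (1:1000, 15 min) and nuclei with 1 µg/ml DAPI (5 min). Imaged by fluorescence microscopy at 63x.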

[13] = Stability of compound; format: physicochemical
[14] = Mycobacterium tuberculosis, H37Ra, 168 h, read-out: MIC
[15] = Mycobacterium tuberculosis, H37Ra, read-out: MBC

Structure (SMILES) | logP [1] | MIC [2, 14] [µM] | CC50 at 72 h [3] [µM] | also measured
Cc1ccc2nc(Nc3c(NCc4ccccn4)c(=O)c3=O)oc2c1 | 2.13 | > 64 | > 64 | 
O=c1c(NCc2ccccn2)c(Nc2ccccc2)c1=O | 1.58 | 15.1 (≈ 4.23 µg/mL) | > 64 | 
O=c1c(NCc2ccccn2)c(N2CCN(c3ccccc3)CC2)c1=O | 2.06 | > 64 | 26.2 | 
O=c1c(NCc2ccccn2)c(Nc2nc3cc(Cl)ccc3o2)c1=O | 2.22 | > 64 | > 64 | 
Cc1ccc2oc(Nc3c(NCc4ccccn4)c(=O)c3=O)nc2c1 | 2.13 | > 64 | > 64 | 
O=c1c(NCc2ccccn2)c(NC2CCCCCCC2)c1=O | 2.63 | > 64 | > 64 | 
O=c1c(NCc2ccccn2)c(Nc2nc3ccccc3o2)c1=O | 1.61 | > 64 | > 64 | 
O=c1c(NCCCBr)c(NCc2ccccn2)c1=O | 0.85 | > 64 | > 64 | 
C#CCNc1c(NCc2ccccn2)c(=O)c1=O | 0.17 | > 64 | > 64 | 
O=c1c(NCc2ccccn2)c(Nc2nc3ccc([N+](=O)[O-])cc3o2)c1=O | 1.55 | > 64 | > 64 | 
O=c1c(NCc2ccccn2)c(N2CCCCC2)c1=O | 1.18 | > 64 | > 64 | 
COc1ccc(-c2c(NCc3ccccn3)c(=O)c2=O)cc1 | 2.18 | 6.59 (≈ 1.94 µg/mL) | > 64 | MBC [4, 15]: 8 µM (≈ 2.35 µg/mL); Activity [5]: inactive; Activity [6]: inactive; fractional inhibitory concentration index (FICI) [7]: 0.63
O=c1c(NCc2ccccn2)c(-c2ccc(N3CCOCC3)cc2)c1=O |  |  | > 64 | MIC [8]: 0.5 µM (≈ 0.175 µg/mL); IC50 (ATP synthase): 0.03 µM; Selectivity Index [9]: > 1000; MIC [2]: 0.77 µM (≈ 0.269 µg/mL); MBC [4]: 0.4 µM (≈ 0.14 µg/mL); Activity [6]: inactive; fractional inhibitory concentration index (FICI) [7]: 0.37
O=c1c(NCc2ccccn2)c(Nc2cc(C3CC3)n[nH]2)c1=O | 0.89 | > 64 | > 64 | 
O=c1c(NCc2ccccn2)c(-c2ccc(C3CCCCC3)cc2)c1=O | 4.45 | > 64 | > 64 | 
O=c1c(NCc2ccccn2)c(-c2ccc(N3CCNCC3)cc2)c1=O | 1.91 | 19.9 (≈ 6.93 µg/mL) | > 64 | MBC [4, 15]: 64 µM (≈ 22.3 µg/mL)

Structure (SMILES) | logP [1] | MIC [2, 14] [µM] | CC50 at 72 h [3] [µM] | also measured
COc1nc2ccc(Br)cc2cc1[C@@H](c1ccccc1)[C@@](O)(CCN(C)C)c1cccc2ccccc12 [BEDAQUILINE] |  | 0.05 (≈ 0.0278 µg/mL) |  | MBC [4, 15]: 0.03 µM (≈ 0.0167 µg/mL); MIC [10]: 0.1 µM (≈ 0.0556 µg/mL)
O=c1c(NCc2ccccn2)c(N2CCC(c3ccccc3)CC2)c1=O | 2.6 | > 64 | 7.47 | 
O=c1c(NCc2ccccn2)c(-c2ccc(F)cc2)c1=O | 2.48 | 14.9 (≈ 4.21 µg/mL) | > 64 | MBC [4, 15]: > 100 µM
O=c1c(NCc2ccccc2)c(NCc2ccccn2)c1=O | 1.67 | > 64 | > 64 | 
O=c1c(NCc2ccccn2)c(Nc2nc3cc([N+](=O)[O-])ccc3o2)c1=O | 1.55 | > 64 | > 64 | 
O=c1c(NCc2ccccn2)c(N2CCOCC2)c1=O | 0.11 | > 64 | > 64 | 
CCCCCCNc1c(NCc2ccccn2)c(=O)c1=O | 2.16 | > 64 | > 64 | 
O=c1c(NCc2ccccn2)c(Nc2nc3ccc(Cl)cc3o2)c1=O | 2.22 | > 64 | > 64 | 
O=c1c(NCc2ccccn2)c(NC2CCCCC2)c1=O | 1.74 | > 64 | > 64 | 
O=c1c(NCc2ccccn2)c(-c2ccc(C3CCNCC3)cc2)c1=O | 2.44 | > 64 | > 64 | 
O=c1c(NCc2ccccn2)c(-c2ccc(N3CCCCC3)cc2)c1=O | 3.29 | 2.56 (≈ 0.889 µg/mL) | > 64 | MBC [4, 15]: 1.2 µM (≈ 0.417 µg/mL); Activity [6]: inactive; Activity [11]: Active; Activity [12]: 80%; fractional inhibitory concentration index (FICI) [7]: 0.29
CC/C(=C(\c1ccccc1)c1ccc(OCCN(C)C)cc1)c1ccccc1 [TAMOXIFEN] |  |  | 5.03 | 
CCCNc1c(NCc2ccccn2)c(=O)c1=O | 0.82 | > 64 | > 64 | 
COc1ccc(/C=C2/S/C(=N/N=C/c3ccccc3O)NC2=O)cc1 |  |  |  | MIC90 ([8]; Mycobacterium tuberculosis, H37Rv): 0.5 µg/mL (≈ 1.41 µM)
O=c1c(NCc2ccccn2)c(N2CCNCC2)c1=O | -0.21 | > 64 | > 64 | 
O=c1c(NCc2ccccn2)c(-c2ccc(N3CCSCC3)cc2)c1=O | 2.8 | 0.9 (≈ 0.329 µg/mL) | > 64 | MBC [4, 15]: 1.2 µM (≈ 0.439 µg/mL); Activity [6]: inactive; fractional inhibitory concentration index (FICI) [7]: 0.48; Stability [13]: Unstable
